Test results reported in ChEMBL document CHEMBL4513216, “Probing the Open Global Health Chemical Diversity Library for Multistage-Active Starting Points for Next-Generation Antimalarials” (ACS Infect Dis, 2020).

Assay: Toxicity liver stage against HepG2, at 10uM
Type: cell-based
Design: test concentration 10 uM, cell line HepG2-A16-CD81EGFP
Details: human, HepG2-A16-CD81EGFP cells; read-out: INHIBITION
Summary of the method: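 Uninfected HepG2-A16-CD81EGFP cells, 3 × 10^3 per well, 1536-well, plated on prespotted compound at 10 μM final, parasite-free screening media added to match infected plates; puromycin 10 μM positive, DMSO 0.5% negative; run in parallel with 48 h PbLuc assay at 37 °C, 5% CO2; viability by CellTiter-Glo luminescence, normalized to controls.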

Compound | cytotoxicity at 10 µM [%]
Fc1ccc(C2CCCN2Cc2nc(Cc3ccccc3F)no2)cc1 (stereo unspecified) | -18.2
O=C1N(Cc2ccccn2)C[C@H]2CN(S(=O)(=O)c3ccccc3)CCN12 | 4.97
CN1CCC(N2CCOC[C@H](OCC(=O)N(C)C)C2)CC1 | 1.44
O=S1(=O)N(c2ccccc2)C[C@@H](O)[C@]12CCNC2 | 2.63
CC(=O)N1CC(C(=O)Nc2cccc(OC(F)F)c2)C1 | 1.22
COc1ccc(CCC(=O)NCCN2CCC(c3cccs3)CC2)cc1 | 4.59
CN(C)C(=O)CNC(=O)c1ccc2ccc(N(C)CC3CC3)n2c1 | 1.11
COCC(=O)NCC1Cn2nnc(-c3ccoc3)c2CO1 (stereo unspecified) | 17
CCN1CC2(CC1=O)CN(C(C)=O)CCN(S(C)(=O)=O)C2 (stereo unspecified) | 0.38
Cc1cnc(N2CCC3(CCC(C(=O)NC(C)C)OC3)CC2)nc1 (stereo unspecified) | 0.903
O=C(C1CCCO1)N1CCC2(CC1)CNCCO2 (stereo unspecified) | -7.06
CNc1nc2c(s1)C(c1cccc(Cl)c1Cl)CC(=O)N2 (stereo unspecified) | 5.97
Cc1oc(-c2nc(C#N)c(NC3CC3)o2)cc1S(=O)(=O)N1CCCC1 | -9.95
CCOC(=O)N1CCN(C(=O)CCn2ccc3c(OC)cccc32)CC1 | 9.69
Cc1c(Br)c(C(F)F)nn1C(C)C(=O)O (stereo unspecified) | 4.51
CCn1c(NCC2CCCO2)nc2c(C)nn(C)c2c1=O (stereo unspecified) | -3.09
CCn1c(SCC(N)=O)nnc1-c1csc2c1CCCC2 | 16
COC(=O)c1cc(C2CC2)nc2c(C#N)cnn12 | 14
Cc1nc(CCC(N)=O)cc(C2CCCN2S(C)(=O)=O)n1 (stereo unspecified) | -5.32
CC(=O)NCC(=O)N1CCCC1c1ccc(CN2CCOCC2)cn1 (stereo unspecified) | -2.3
CC(C)(C)OC(=O)N1CCn2c(nnc2C2CCCNC2)C1 (stereo unspecified) | -1.58
Cc1nnc(C2CCN(c3ncccn3)CC2)o1 | 10.8
Cc1cc(C)nc(N2CC=C[C@H]2C(=O)NCc2ccc3c(c2)OCO3)n1 | 0.711

Compound | cytotoxicity at 10 µM [%]
Cc1noc(C)c1CCC(=O)N1CCOCC1CCc1cnccn1 (stereo unspecified) | -3.37
CC(=O)N1CCC(c2cccc(-c3cccc(C(=O)O)c3)n2)CC1 | -0.0353
c1ccc(CCN2CCCC2c2ccnc(Nc3cnccn3)n2)cc1 (stereo unspecified) | -3.65
O=C(CC1CCCC1)N1CCCC1c1nc(O)cc(-c2ccccn2)n1 (stereo unspecified) | -3.73
CN(C)C(=O)c1cc(-c2ccc(S(C)(=O)=O)cc2)c2cnn(C)c2n1 | 3.63
COc1ccc(C(=O)Nc2nncs2)cn1 | -11.9
Cc1ccc(S(=O)(=O)N(C)Cc2cnccn2)cc1N(C)C | 12
CC(C)CC(NC(=O)CSCC(N)=O)c1cccs1 (stereo unspecified) | -0.431
CNC(=O)CNC(=O)NCc1cc2c(s1)CCC(C)(C)C2 | 4.08
CC1CCC(NS(=O)(=O)CC(=O)NCC2CCC2)CC1 (stereo unspecified) | -3.17
O=C(NCc1ccc(OCC2CC2)nc1)C1COc2ccccc2O1 (stereo unspecified) | 0.0616
CCOC(=O)c1nnc2ccccc2c1N1CCN(CC)CC1 | -2.27
O=C(NCCSC1CCCC1)c1c(F)cccc1F | 8.74
O=C(CN1CCOC(Cn2cccn2)C1)NC1CCN(C2CC2)CC1 (stereo unspecified) | 1.1
Cc1ccc(-c2nc(CCNC(=O)C3CC(=O)N(C)C3)cs2)cc1 (stereo unspecified) | -5.54
Cc1nnc(C2Cc3ccccc3CN2Cc2ncc(Cl)n2C)o1 (stereo unspecified) | 8.72
CCCC(C(=O)NCCc1nc(C)cs1)N(C)C (stereo unspecified) | -4.17
O=C(Nc1cccc(C(F)F)c1)N[C@@H]1C=C[C@H](CO)C1 | -4.81
Cc1nc(CNCC(O)COc2ccc3c(c2)OCO3)cs1 (stereo unspecified) | 4
CN(C)C(CNC(=O)c1nc(N2CCCC2)ncc1Cl)c1ccco1 (stereo unspecified) | 5.92
Cc1cc(NCC2(O)CCOCC2)c2ccccc2n1 | -13.3
CCC(CC)NC(=O)CN1CCSCC1 | -8.98
CC(=O)Nc1cccc(C(C)NCC2CCS(=O)(=O)CC2)c1 (stereo unspecified) | 0.224

Compound | cytotoxicity at 10 µM [%]
CC(C)(C)NC(=O)CNC(=O)Nc1cc(-c2ccccc2)ns1 | 16.6
Cc1ccc(F)c(C(=O)Nc2cccc(CCN3CCCC3)c2)c1 | 0.0833
Cn1cc(CNCCc2cccnc2)c(-c2cccnc2)n1 | 9.37
Cc1cc(S(=O)(=O)N(CCO)C2CC2)ccc1F | 0.866
CSCC(C)(O)CNc1ncccc1C(F)(F)F (stereo unspecified) | 13.7
CC1CN(Cc2ccccc2)CCCN1CCS(C)(=O)=O (stereo unspecified) | -1.4
O=C(CCCNC(=O)NCC1CCCO1)Nc1ccc(Cl)cc1 (stereo unspecified) | -4.52
CC(=O)NCC1CCN(C(=O)c2c(C)[nH]c3ccc(Cl)cc23)CC1 | 8.11
C=C(C)CN(Cc1cccc(O)c1)C1CCC(O)CC1 (stereo unspecified) | 17.3
CC(c1nc(C(C)(C)C)no1)N1CCN(CC(=O)N2CCOCC2)CC1 (stereo unspecified) | -2.67
O=C(C1CC=CC1)N1CCC2(CC1)CN(Cc1ccccn1)CCO2 | -10.1
O=C(c1n[nH]c2c1CCC2)N1CCCC1c1nc(-c2ccccn2)no1 (stereo unspecified) | -1.82
Cc1cnccc1N1CCCN(C(=O)CCc2n[nH]c(C)c2C)CC1 | -3.79
CSCCc1nc(-c2ccc3c(c2)OCO3)n(C)n1 | 1.6
O=C(CN1CCN(c2ncnc3c2CCNCC3)CC1)N1CCCCC1 | 6.63
OC[C@@H]1CCCN1c1ccc(-c2nc(COc3ccccc3)no2)cn1 | -8.42
c1ccc(Cc2noc(-c3ccc(NCC4CCCCO4)nc3)n2)cc1 (stereo unspecified) | 3
COCC(=O)N1CCN(S(=O)(=O)c2ccccc2)[C@H]2CS(=O)(=O)C[C@H]21 | 4.84
Cc1nc(CC(=O)N2CCCC(N(C)Cc3ccccc3)C2)cs1 (stereo unspecified) | 9.38
OC1(CN2CCCC2)CCCN(Cc2c[nH]c(CC3CCCC3)n2)C1 (stereo unspecified) | -9.09
Cc1nccn1-c1ccc(N2CCC(NC(C)C(C)C)CC2)cc1 (stereo unspecified) | -7.33
O=C(C1CCCCO1)N1CCc2ncnc(NCCO)c2CC1 (stereo unspecified) | 7.94
Cc1nnc(N2CC[C@@]3(O)CCNC[C@H]3C2)c2ccccc12 | 2.61

Compound | cytotoxicity at 10 µM [%]
CC(C)n1cnnc1CN(C)C(=O)Cn1ccc2ccccc2c1=O | 3.1
COCCNc1cc(-c2ccccc2CCN)c2cc[nH]c2n1 | 2.13
CC(C)C(=O)NCC(=O)NCC1CCN(c2cnn(C)c(=O)c2)CC1 | 3.47
O=C(O)c1cnc(N2CCC(c3nccn3CC3CC3)CC2)c(Cl)c1 | -9.98
COc1ccc2c(c1)C(C(=O)NCCCN1CCN(C)CC1)CC(=O)N2 (stereo unspecified) | 11.2
CN(C)C[C@H]1C[C@@H](CO)CN(C(=O)c2cc(=O)[nH]c3cc(F)ccc23)C1 | -4.16
O=C(c1cc[nH]n1)N1CCc2ncnc(N3CCSCC3)c2CC1 | -3.67
CCN1CCCC(C)(C(=O)NCCCc2nc(C)cs2)C1 (stereo unspecified) | 1.54
Cc1cc(C(=O)N2CCCC(C(=O)c3nccn3C)C2)c(=O)[nH]c1C (stereo unspecified) | 3.15
CCn1c(CN(C)C)nnc1C1CCN(Cc2cccc(C#N)c2)CC1 | 6.5
CO[C@H]1CN(C(C)C)C[C@@H]1NC(=O)c1cc(-c2ccccc2O)n[nH]1 | -0.247
Cc1cccc(C(C(=O)N(C)Cc2ccon2)N(C)C)c1 (stereo unspecified) | 5.4
CN(c1ncccc1CNC(=O)c1cscn1)C1CCCCC1 | 1.86
CCCc1nc(N2Cc3cnn(Cc4ccc(F)cc4)c3C2)no1 | 17.3
Cn1c(=O)c2cc(C(=O)NCc3ccccn3)ccc2n(C)c1=O | -6.14
O=C(c1ccccn1)N1CCc2nc(-c3cnccn3)nc(O)c2C1 | 0.487
O=C(Nc1ccc(CCN2CCOCC2)cc1)C1CCC1 | -9.95
COCc1nc(C(=O)NS(=O)(=O)c2cc(C)ccc2C)cs1 | -4.04
Cc1ccc(C)n1-c1ccc(C(=O)NCCNc2ncccn2)cc1 | -1.25
CCOc1ccnc(N2CCN(C(=O)C(C)(C)C#N)CC2)n1 | -4.91
CC(C)c1nc(C2CCCN(C(=O)Cc3cccnc3)C2)no1 (stereo unspecified) | -8.97
COCC(C)N(C)C(=O)c1nc(S(C)(=O)=O)n2ccccc12 (stereo unspecified) | -11
O=C(Nc1nnc(C2CC2)s1)NC1CCN(Cc2ccccc2)C1 (stereo unspecified) | -10.7

Compound | cytotoxicity at 10 µM [%]
Cn1cnc2c1CCN(Cc1cccc(OCC(N)=O)c1)C2 | -9.98
Cc1nc2cc(=O)[nH]n2c(C)c1CC(=O)Nc1ccc2ccccc2n1 | -4.15
Cc1ccccc1CNC(=O)Cc1c(C)nc2cc(=O)[nH]n2c1C | -2.35
N#Cc1ccccc1N1CCCN(C(=O)CCc2nccs2)CC1 | -2.12
Cc1ccc(NC2CCN(C(=O)c3cnc(C)s3)CC2)nn1 | 2.48
CCc1nc(C2CCCN2C(=O)c2c[nH]c(C)n2)no1 (stereo unspecified) | -0.674
Cn1nc2c(cc1=O)CN(Cc1nc(-c3cccs3)no1)CC2 | -2.82
CC(C)c1nc(C2CCCN2CCCc2nc3ccccc3o2)no1 (stereo unspecified) | -8.43
O=C(NCC(=O)N1CCc2ccccc2C1)c1ccoc1 | -4.59
Cc1noc(C)c1CNCC1CCCN1c1cccnn1 (stereo unspecified) | 3.3
Cc1ccc(NC(=O)C(C)N2CCCN(c3nccs3)CC2)c(C)c1 (stereo unspecified) | 2.72
COc1cccc(CN2CCCCC2c2n[nH]cc2-c2cc(C)no2)c1 (stereo unspecified) | 17.1
Cc1ncccc1-c1cc2cccnc2n1CCCNC(=O)C1CC1 | 2.18
NC(=O)C1CN(c2ccc(F)cc2)CCN1 (stereo unspecified) | -4.98
CN(C)CCO[C@H]1CN(CC2CC2)[C@@H]2CCCO[C@H]12 | -96.3
CC(C)OCCCN(CC(=O)N1CCNCC1)C(=O)c1cccc(Cl)c1 | 10.3
O=C(NC1CCCC1)N1CC[C@H]2[C@H]1CCN2c1nncs1 | -7.73
c1nc(N2CCc3nc[nH]c3C2)c2cc[nH]c2n1 | -5.71
CCOC(=O)c1cnn(C2CCN(C(=O)CC3CCCC3)CC2)c1N | 0.969
